From ChEMBL document CHEMBL1126688, “Interphenylene 7-oxabicyclo[2.2.1]heptane oxazoles. Highly potent, selective, and long-acting thromboxane A2 receptor antagonists” (J Med Chem, 1993)

Experiments:
[1] = organism: Homo sapiens; experiment: Inhibitory activity against platelet aggregation, induced by U-46619 in human platelet rich plasma; type: functional; details: read-out: I50
Procedure, shortened: (§1)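 Human platelet-rich plasma. Aggregation was induced by exogenous arachidonic acid or by the TxA2 mimetic U-46,619, each at a single fixed agonist level. I50 was taken as the antagonist concentration giving 50% inhibition of aggregation.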

[2] = target: T1, Thromboxane A2 receptor (Homo sapiens, UniProt P21731); experiment: Inhibitory binding activity against TXA2 receptor in human platelet membrane, using [3H]-SQ 29548 as the radioligand
T1 sequence (P21731 whole entry): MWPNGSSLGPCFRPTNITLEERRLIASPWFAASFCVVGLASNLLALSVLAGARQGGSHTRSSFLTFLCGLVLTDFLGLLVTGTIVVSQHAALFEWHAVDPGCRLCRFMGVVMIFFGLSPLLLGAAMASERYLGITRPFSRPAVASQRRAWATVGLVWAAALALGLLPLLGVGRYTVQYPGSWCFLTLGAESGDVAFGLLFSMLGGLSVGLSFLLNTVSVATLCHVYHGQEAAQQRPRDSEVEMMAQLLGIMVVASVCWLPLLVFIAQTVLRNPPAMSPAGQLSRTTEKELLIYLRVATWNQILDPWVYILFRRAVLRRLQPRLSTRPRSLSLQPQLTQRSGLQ
Procedure, shortened: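 Competition binding of [3H]-SQ 29,548 to TxA2 receptors in human platelet membranes, measured as inhibition of specific binding. Kd (inhibition constant) was calculated from each compound's I50 value. A slope factor is also reported.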

[3] = organism: Homo sapiens; experiment: Inhibitory activity against platelet aggregation, induced by arachidonic acid in human platelet rich plasma; type: functional; details: read-out: I50; procedure, shortened: as §1
[4] = Partition coefficient (logP); type: physicochemical; details: octanol/water
Procedure, shortened: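 log P came from reversed-phase TLC Rm values on C18 plates. Eluent was acetone in 0.5 M aqueous KBr, buffered with 0.25 N triethylammonium phosphate to pH 7.3. Values were converted with a calibration curve built from shake-flask partition coefficients (pH 7.0) of seven oxabicycloheptane compounds spanning a range of lipophilicities.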

[5] = system: Mus musculus; experiment: In vivo duration of action required to prevent death in mice, after i.v. administration of U-46619 (2 mg/kg) at 0.2 mg/kg p.o.; details: po
[6] = system: Mus musculus; experiment: In vivo duration of action required to prevent death in mice, after iv administration of U-46619 (2 mg/kg) at 10 mg/kg po administration of compound

| IC50 [1] [nM] | IC50 [3] [nM] | SMILES | Kd [2] [nM] | logP [4] | T50 [5] [h] | T50 [6] [h] |
| --- | --- | --- | --- | --- | --- | --- |
| 11 | 4 | O=C(O)CCc1ccccc1CC1C2CCC(O2)C1c1nc(C(=O)CCCCCC2CCCCC2)co1 (stereo not drawn) | 0.05 |  |  |  |
|  |  | CNC(=O)c1coc(C2C3CCC(O3)C2Cc2ccccc2CCC(=O)O)n1 (stereo not drawn) | 45 | -0.11 | 7.5 |  |
|  |  | CCCCCCCCCCNC(=O)c1coc(C2C3CCC(O3)C2Cc2ccccc2CCC(=O)O)n1 (stereo not drawn) | 5.8 | 3.86 | 4.3 |  |
|  | 110 | O=C(O)c1cccc(CCC2C3CCC(O3)C2c2nc(C(=O)NCCCCC3CCCCC3)co2)c1 (stereo not drawn) | 18.4 |  |  |  |
|  | 6 | COc1ccc(NC(=O)c2coc(C3C4CCC(O4)C3Cc3ccccc3CCC(=O)O)n2)cc1 (stereo not drawn) |  | 0.95 |  |  |
|  |  | O=C(O)CCc1ccccc1CC1C2CCC(O2)C1c1nc(C(=O)NC2CCCCC2)co1 (stereo not drawn) | 4.5 | 0.89 | 8.3 |  |
|  | 64 | CC(C)(CCCCNC(=O)c1coc(C2C3CCC(O3)C2Cc2ccccc2CCC(=O)O)n1)C(=O)O (stereo not drawn) |  | 0.5 |  |  |
| 10 | 2 | O=C(O)CCc1ccccc1CC1C2CCC(O2)C1c1nc(C(=O)OCCCCC2CCCCC2)co1 (stereo not drawn) | 1 |  |  |  |
|  | 1070 | NC(=O)CCc1ccccc1CC1C2CCC(O2)C1c1nc(C(=O)NCCCCC2CCCCC2)co1 (stereo not drawn) |  |  |  |  |
|  |  | CCCCCCCNC(=O)c1coc(C2C3CCC(O3)C2Cc2ccccc2CCC(=O)O)n1 (stereo not drawn) | 0.2 | 2.88 | 9.5 | 27.4 |
|  | 6 | CSc1ccc(CCCCNC(=O)c2coc(C3C4CCC(O4)C3Cc3ccccc3CCC(=O)O)n2)cc1 (stereo not drawn) | 2.9 | 1.66 |  |  |
| 35 | 15 | O=C(O)CCc1ccccc1CC1C2CCC(O2)C1c1nc(C(=O)NCCCCCO)co1 (stereo not drawn) | 20 | 1.07 |  |  |
|  | 1540 | O=C(NCCCCC1CCCCC1)c1coc(C2C3CCC(O3)C2Cc2ccccc2CCCO)n1 (stereo not drawn) | 112 |  |  |  |
|  | 1580 | O=C(O)Cc1ccccc1CCC1C2CCC(O2)C1c1nc(C(=O)NCCCCC2CCCCC2)co1 (stereo not drawn) |  |  |  |  |
|  | 2 | CS(=O)(=O)NC(=O)CCc1ccccc1CC1C2CCC(O2)C1c1nc(C(=O)NCCCCC2CCCCC2)co1 (stereo not drawn) | 1.6 |  |  |  |
| 258 | 44 | NC(=O)c1coc(C2C3CCC(O3)C2Cc2ccccc2CCC(=O)O)n1 (stereo not drawn) |  | -0.78 |  |  |
| 29 | 12 | O=C(O)CCc1ccccc1CC1C2CCC(O2)C1c1nc(C(=O)NCCCCC(F)(F)F)co1 (stereo not drawn) | 4.8 | 1.59 |  |  |
|  | 12 | O=C(O)CCc1ccccc1CC1C2CCC(O2)C1c1nc(C(=O)Nc2ccccc2)co1 (stereo not drawn) |  | 1.19 |  |  |
|  | 31000 | O=C(O)CCc1ccccc1CC1C2CCC(O2)C1c1nc(CO)co1 (stereo not drawn) |  |  |  |  |
|  |  | O=C(O)CCc1ccccc1CC1C2CCC(O2)C1c1nc(C(=O)NCCCCC2CCCCC2)co1 (stereo not drawn) |  | 3.93 | 22.5 | 49.6 |

| SMILES | IC50 [1] [nM] | IC50 [3] [nM] | Kd [2] [nM] | logP [4] | T50 [5] [h] | T50 [6] [h] |
| --- | --- | --- | --- | --- | --- | --- |
| O=C(O)CCc1ccccc1CC1C2CCC(O2)C1c1nc(C(=O)NCCC2CCCCC2)co1 (stereo not drawn) |  | 2 | 0.7 | 1.03 | 8.3 |  |
| CCCCCNC(=O)c1coc(C2C3CCC(O3)C2Cc2ccccc2CCC(=O)O)n1 (stereo not drawn) [BMS-180291] | 21 |  | 4 | 1.61 | 14.4 | 29.4 |
| O=C(O)CCc1ccccc1CC1C2CCC(O2)C1c1nc(C(=O)Nc2ccc(Cl)cc2)co1 (stereo not drawn) |  | 6 |  | 2.52 | 25.8 |  |
| CC(C)(C)CCCCNC(=O)c1coc(C2C3CCC(O3)C2Cc2ccccc2CCC(=O)O)n1 (stereo not drawn) | 35 | 8 | 0.6 | 3.41 | 36.5 |  |
| O=C(O)CCc1ccccc1CC1C2CCC(O2)C1c1nc(C(=O)NCCCCc2ccccc2)co1 (stereo not drawn) | 13 | 4 | 0.3 | 1.8 | 20 |  |
| O=C(O)CCc1ccccc1CC1C2CCC(O2)C1c1nc(C(=O)NCCCCc2ccc(F)cc2)co1 (stereo not drawn) | 11 | 4 | 3.9 | 2.17 | 22.5 |  |
